This is one part of a sample in which hits are shown more often than they occur.
KDM4C inh: inhibitors of GASC-1 (KDM4C) histone demethylase, primary screen, biochemical, single concentration HTS; Lysine-specific demethylase 4C (Homo sapiens), Q9H3R0; GST-KDM4C 2-372, H3K9me3 peptide, LANCE TR-FRET; inhibition, % at 12.5 µM; hit rate 0.15% among 96,000; AID 720574, 2013;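 active = mean replicate inhibition above about 25%, with at least 55% of replicates also reaching it, limit read from the data, passing the limit was not always enough; inconclusive = only one of those two conditions met; inactive = neither condition met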
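Material: N-terminal GST-fused human GASC-1 (KDM4C) fragment, residues 2-372. Input: 10 nM enzyme. Incubation: enzyme reaction 30 min, then detection 60 min, both room temperature. Doses: one test concentration per compound. Read-out basis: inhibition from TR-FRET ratio decrease. Detection: LANCE TR-FRET, excitation 340 nm, emissions 618 and 671 nm.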
T cruzi growth-1: T. cruzi intracellular proliferation inhibitors, primary screen, cell-based, beta-gal Tulahuen parasites, NIH3T3 host, luminescence; hit rate 5.9% among 77,000; inhibition, % at 8.34 µM; AID 624255, 2012; T. cruzi beta-gal in NIH3T3, GalScreen luminescence, 90 h;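 active = mean inhibition above about 93%, with at least 55% of replicates each passing it, limit read from the data, passing the limit was not always enough; inconclusive = only one of those two conditions holds; inactive = neither condition holds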
IDH1 R132H inh: inhibitors of IDH1 R132H reductase, primary screen, biochemical, plate reader, single point | Isocitrate dehydrogenase [NADP] cytoplasmic (Homo sapiens), O75874 | diaphorase/resazurin fluorescence, 60 min | inhibition, % at 10 µM | hit rate 0.18% among 70,000; in the data active = inhibition above about 34%; inconclusive = no clear call, values can overlap the other calls; inactive = below about 11%
Target sequence (O75874 whole entry R132H): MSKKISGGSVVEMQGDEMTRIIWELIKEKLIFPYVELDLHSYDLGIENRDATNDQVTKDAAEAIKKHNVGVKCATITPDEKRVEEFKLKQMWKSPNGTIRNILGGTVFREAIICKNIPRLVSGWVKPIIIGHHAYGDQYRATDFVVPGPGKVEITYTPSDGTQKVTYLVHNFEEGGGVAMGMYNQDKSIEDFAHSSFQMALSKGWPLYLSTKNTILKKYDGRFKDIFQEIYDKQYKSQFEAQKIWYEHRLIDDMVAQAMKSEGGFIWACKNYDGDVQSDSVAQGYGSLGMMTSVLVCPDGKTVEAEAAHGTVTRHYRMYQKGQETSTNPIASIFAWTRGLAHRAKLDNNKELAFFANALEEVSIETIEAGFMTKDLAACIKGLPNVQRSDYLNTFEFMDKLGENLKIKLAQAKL
T cruzi growth-2: T. cruzi intracellular proliferation inhibitors, confirmation, cell-based, NIH3T3 host, beta-gal parasite, luminescence, cherry-pick | shares compounds with T cruzi growth-1 | T. cruzi beta-gal in NIH3T3, GalScreen luminescence, 90 h | inhibition, % at 8.35 µM | hit rate 72% among 5,600 | AID 651739, 2012;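 active = mean replicate inhibition above about 95% and at least 55% of replicates individually reaching it, limit read from the data; inconclusive = only one of the two criteria is met; inactive = neither criterion is met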
T cruzi growth-3: inhibitors of intracellular T. cruzi replication, confirmation, NIH3T3 host cells, beta-gal parasites, cherry-pick, set 2 | shares compounds with T cruzi growth-1 | T. cruzi beta-gal in NIH3T3, GalScreen luminescence, 90 h | inhibition, % at 2.09 µM | hit rate 21% among 5,600 | AID 651740, 2012;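 active = mean inhibition above about 95%, with at least 55% of replicates also reaching it, limit read from the data; inconclusive = meets just one of the two conditions; inactive = meets neither condition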
NIH3T3 tox: cytotoxicity in mouse NIH/3T3 fibroblasts, confirmation, cytotoxicity control for T. cruzi proliferation inhibitor project, cell-based, cherry-pick, single point; cytotoxicity (signal decrease), % at 8.35 µM; hit rate 14% among 5,600; AID 651742, 2012; shares compounds with T cruzi growth-1; NIH/3T3 viability, CellTiter-Glo ATP luminescence, 90 h;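 active = mean signal decrease across replicates above about 35% based on untreated-well scatter, with enough replicates individually passing, limit read from the data; inconclusive = no rule stated though some were filed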
NIH3T3 tox 2: NIH/3T3 fibroblast cytotoxicity, confirmation, cytotoxicity control, cell-based, cherry-pick, single point, set 2; NIH/3T3 viability, CellTiter-Glo ATP luminescence, 90 h; shares compounds with T cruzi growth-1; hit rate 56% among 5,600; inhibition, % at 24.9 µM;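 active = mean loss of cell viability signal at or above a set limit, and enough replicates individually reaching it; inconclusive = meets only the mean limit or only the replicate share; inactive = meets neither condition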
A number is an active result.

Screening CCN(CC(=O)O)S(=O)(=O)c1ccc(Br)cc1 returned IDH1 R132H inh inactive.
`COc1ccc(NC(=O)Nc2ccc3c(c2)C(=O)N([C@@H](C)CO)C[C@@H](C)[C@H](CN(C)CC2CCCCC2)OCCCC[C@H](C)O3)cc1` gave KDM4C inh inactive and T cruzi growth-1 inactive.
For C[C@@H]1CN([C@H](C)CO)C(=O)c2cc(NS(=O)(=O)c3cccs3)ccc2O[C@@H](C)CCCCO[C@@H]1CN(C)Cc1ccc(Cl)c(Cl)c1 the results were KDM4C inh inactive, T cruzi growth-1 inconclusive, IDH1 R132H inh inactive, T cruzi growth-2 inactive, T cruzi growth-3 110.9, NIH3T3 tox 99.8 and NIH3T3 tox 2 90.6.
For C[C@H]1CN([C@@H](C)CO)S(=O)(=O)c2ccc(-c3ccccc3)cc2O[C@@H]1CN(C)Cc1ccccc1 the results were KDM4C inh inactive, T cruzi growth-1 inactive and IDH1 R132H inh inactive.
Screening O=C(C1CCC1)N1CCCCN2[C@H](CO)[C@@H](c3ccc(C#CC4(O)CCCC4)cc3)[C@H]2C1 returned KDM4C inh inactive and T cruzi growth-1 inactive.
For CC(C)(C)c1ccc(-c2nnc(SCC(=O)Nc3ccccc3)n2-c2ccccc2)cc1 the results were IDH1 R132H inh inactive.
For C[C@H](CO)N1C[C@H](C)[C@@H](CN(C)Cc2ccccc2)OCCCC[C@H](C)Oc2ccc(NS(=O)(=O)c3ccccc3)cc2C1=O the results were KDM4C inh inactive, T cruzi growth-1 inactive and IDH1 R132H inh inactive.
Screening CCS(=O)(=O)N1CC2(C1)[C@H](c1ccccc1)[C@@H](CO)N2CC1CCCC1 returned KDM4C inh inactive.
C[C@@H]1CN([C@@H](C)CO)S(=O)(=O)c2ccc(C3=CCCC3)cc2O[C@H]1CN(C)C(=O)Nc1ccc2c(c1)OCO2 was read as KDM4C inh inactive, T cruzi growth-1 112, IDH1 R132H inh inactive, T cruzi growth-2 106, T cruzi growth-3 inactive, NIH3T3 tox inactive and NIH3T3 tox 2 61.
Screening C[C@H](O)C1=CC2(CC[C@@H]3C(C(=O)O)=CO[C@@H](O[C@@H]4O[C@H](CO)[C@@H](O)[C@H](O)[C@H]4O)[C@@H]32)OC1=O (stereo partly specified) returned IDH1 R132H inh inactive.
For CCCc1nnc(NC(=O)c2nc(SC)ncc2Cl)s1 the results were IDH1 R132H inh inactive.
`CCCN1[C@@H]2c3cccc(=O)n3C[C@@H]2[C@@H](CO)[C@@H]1C(=O)N[C@@H](C)c1ccccc1` gave KDM4C inh inactive.
Screening C[C@@H]1CN([C@H](C)CO)C(=O)c2cc(NC(=O)Nc3ccc(C(F)(F)F)cc3)ccc2O[C@@H]1CN(C)S(=O)(=O)c1cccs1 returned KDM4C inh inactive, T cruzi growth-1 inconclusive, IDH1 R132H inh inactive, T cruzi growth-2 108, T cruzi growth-3 inactive, NIH3T3 tox inactive and NIH3T3 tox 2 40.
`c1ccc(Cn2c3ccccc3n3c(SCc4nc5ccccc5[nH]4)nnc23)cc1` gave IDH1 R132H inh inactive.
`CO[C@@H](CN(C)C(=O)Nc1ccc(C(F)(F)F)cc1)[C@@H](C)CN(Cc1ccccc1Cl)[C@@H](C)CO` gave KDM4C inh inactive, T cruzi growth-1 inactive and IDH1 R132H inh inactive.
C/C=C/C=C/C(=O)c1cc(C)c(O)c(C)c1O was read as IDH1 R132H inh inactive.
CN(C)CC(=O)N1CCCCN2[C@@H](CO)[C@@H](c3ccc(/C=C/c4ccccc4)cc3)[C@@H]2C1 was read as KDM4C inh inactive, T cruzi growth-1 102, T cruzi growth-2 99, T cruzi growth-3 113, NIH3T3 tox 120 and NIH3T3 tox 2 104.
`COc1ccccc1C#Cc1ccc2c(c1)O[C@@H](CN(C)Cc1cccnc1)[C@@H](C)CN([C@@H](C)CO)S2(=O)=O` gave KDM4C inh inactive and IDH1 R132H inh inactive.
Screening Cc1noc(C)c1S(=O)(=O)Nc1ccc2c(c1)C(=O)N([C@@H](C)CO)C[C@@H](C)[C@@H](CN(C)Cc1ccc(C(=O)Nc3ccccc3N)cc1)O2 returned KDM4C inh inactive, T cruzi growth-1 inconclusive, IDH1 R132H inh inactive, T cruzi growth-2 100.4, T cruzi growth-3 inactive, NIH3T3 tox inactive and NIH3T3 tox 2 33.0.
O=C(Nc1ccc(Cl)cc1)N1C[C@H]2[C@@H](c3ccccc31)[C@H](CO)N2CC1CCCC1 was read as KDM4C inh inactive and T cruzi growth-1 inactive.
C[C@@H]1CN([C@H](C)CO)C(=O)Cc2cc(NC(=O)Nc3ccc4c(c3)OCO4)ccc2O[C@H]1CN(C)Cc1ccc(Oc2ccccc2)cc1 was read as KDM4C inh inactive, T cruzi growth-1 inconclusive, IDH1 R132H inh inactive, T cruzi growth-2 113, T cruzi growth-3 inactive, NIH3T3 tox inactive and NIH3T3 tox 2 31.
C[C@H]1CCCCO[C@@H](CN(C)Cc2ccccc2)[C@@H](C)CN([C@@H](C)CO)C(=O)c2cc(NS(=O)(=O)c3ccc(Cl)cc3)ccc2O1 was read as KDM4C inh inactive, T cruzi growth-1 110, IDH1 R132H inh inactive, T cruzi growth-2 100, T cruzi growth-3 inactive, NIH3T3 tox inactive and NIH3T3 tox 2 103.
`CCN1[C@@H]2c3ccc(-c4ccccc4)c(=O)n3C[C@H]1[C@H](CO)[C@H]2C(=O)NC1CCC1` gave KDM4C inh inactive and T cruzi growth-1 inactive.
Screening O=S(=O)(Cc1ccccc1)N1CCCCN2[C@H](CO)[C@@H](c3ccc(-c4cncnc4)cc3)[C@@H]2C1 returned KDM4C inh inactive and T cruzi growth-1 inactive.
C[C@@H]1CCCCO[C@@H](CN(C)Cc2ccc(C(F)(F)F)cc2)[C@@H](C)CN([C@@H](C)CO)C(=O)c2cc(NC(=O)Nc3ccc(C(F)(F)F)cc3)ccc2O1 was read as KDM4C inh inactive and T cruzi growth-1 inactive.
Screening CN1C(=O)c2cc(NC(=O)c3ccc(F)cc3)ccc2OC[C@H]2O[C@@H](CC(=O)NCC3CCCCC3)CC[C@H]21 returned KDM4C inh inactive, T cruzi growth-1 101, T cruzi growth-2 113, T cruzi growth-3 inactive, NIH3T3 tox 39 and NIH3T3 tox 2 61.
C[C@H](CO)N1C[C@H](C)[C@@H](CN(C)C(=O)Nc2ccc(F)cc2)OCCCC[C@H](C)Oc2ccc(NC(=O)NC3CCCCC3)cc2C1=O was read as KDM4C inh inactive, T cruzi growth-1 inconclusive, IDH1 R132H inh inactive, T cruzi growth-2 108.9, T cruzi growth-3 inactive, NIH3T3 tox inactive and NIH3T3 tox 2 inactive.
